Reference: ChEMBL document CHEMBL1128272, “Stereoselective LSD-like activity in a series of d-lysergic acid amides of (R)- and (S)-2-aminoalkanes” (J Med Chem, 1995)
Active and inactive are the calls of the source. The rule behind the calls is not given here.

Columns and labels:
Rattus norvegicus [1] = test: Compound was tested for its effect on animals. Value reported as number of rats disrupted in trained rats at a dose of 171 (nmol/kg); assay type: functional
Outline: (§1)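 Two-lever drug discrimination in food-restricted rats (~80% free-feeding weight) trained on FR 50 to tell saline from LSD tartrate (186 nmol/kg, 0.08 mg/kg ip, 30 min pre-session). Test drugs were given ip in saline, 1 mL/kg. Test sessions ran under extinction, ending at 50 presses on either lever. Testing required 85% training accuracy. Counts of rats tested and disrupted were recorded, plus the percentage selecting the drug lever.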

[2] = target: T1, 5-hydroxytryptamine receptor 1A (Rattus norvegicus, UniProt P19327); test: Binding affinity was measured against 5-hydroxytryptamine 1A receptor by displacement of [3H]8-OH-DPAT by lysergic acid amides
T1 sequence (P19327 whole entry): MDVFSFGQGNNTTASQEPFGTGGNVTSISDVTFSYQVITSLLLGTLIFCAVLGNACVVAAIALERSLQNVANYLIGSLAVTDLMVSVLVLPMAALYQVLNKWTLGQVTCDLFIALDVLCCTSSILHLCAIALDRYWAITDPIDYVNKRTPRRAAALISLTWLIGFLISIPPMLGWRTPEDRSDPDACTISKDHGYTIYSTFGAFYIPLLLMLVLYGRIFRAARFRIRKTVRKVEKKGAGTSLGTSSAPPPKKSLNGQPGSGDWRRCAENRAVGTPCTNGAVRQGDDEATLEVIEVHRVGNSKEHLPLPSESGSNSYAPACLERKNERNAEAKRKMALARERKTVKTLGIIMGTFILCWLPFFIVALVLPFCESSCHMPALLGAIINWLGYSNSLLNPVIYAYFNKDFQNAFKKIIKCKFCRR
Outline: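 Rat hippocampal membranes from pooled male Sprague-Dawley rats, preincubated at 37 °C, in 50 mM Tris HCl (pH 7.4) with 0.5 mM Na2EDTA, 0.1% ascorbate and 10 μM pargyline. Competition against 0.75 nM [3H]-8-OH-DPAT for 10 min at 37 °C, then GF/C filtration and scintillation counting. Triplicates. Three to four experiments combined, analysed with EBDA/LIGAND.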

[3] = target: 5-hydroxytryptamine receptor 2A (Rattus norvegicus, UniProt P14842); test: Binding affinity was measured against 5-hydroxytryptamine 2A receptor by displacement of [3H]- ketanserin by lysergic acid amides
Chain of 5-hydroxytryptamine receptor 2A (P14842 whole entry): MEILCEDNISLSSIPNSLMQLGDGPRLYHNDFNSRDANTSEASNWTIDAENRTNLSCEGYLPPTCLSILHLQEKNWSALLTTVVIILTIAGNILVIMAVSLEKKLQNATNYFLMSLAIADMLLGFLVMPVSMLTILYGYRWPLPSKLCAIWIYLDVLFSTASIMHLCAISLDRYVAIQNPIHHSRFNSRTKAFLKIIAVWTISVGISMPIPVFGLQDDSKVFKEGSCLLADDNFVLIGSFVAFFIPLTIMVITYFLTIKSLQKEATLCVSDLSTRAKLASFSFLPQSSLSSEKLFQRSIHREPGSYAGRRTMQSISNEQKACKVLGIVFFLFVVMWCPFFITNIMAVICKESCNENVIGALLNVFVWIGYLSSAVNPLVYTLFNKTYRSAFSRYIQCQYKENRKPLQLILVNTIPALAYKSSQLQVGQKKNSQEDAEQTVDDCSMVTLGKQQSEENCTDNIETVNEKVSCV
Outline: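 Rat frontal cortex membranes from pooled male Sprague-Dawley rats, preincubated at 37 °C, in 50 mM Tris HCl (pH 7.4) with 0.5 mM Na2EDTA, 0.1% ascorbate, 10 μM pargyline and 5.7 mM CaCl2. Triplicates. Three to four experiments combined.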

Rattus norvegicus [4] = test: Percentage of animals selecting drug lever in trained rats at a dose 213 (nmol/kg); assay type: functional; outline: as §1
Rattus norvegicus [5] = test: Effective dose in trained rats was determined at a dose of 86 (nmol/kg); assay type: functional, organism-based
Rattus norvegicus [6] = test: Percentage of animals selecting drug lever in trained rats at a dose 171 (nmol/kg); assay type: functional; outline: as §1
Rattus norvegicus [7] = test: Compound was tested for its effect on animals. Value reported as number of rats disrupted in trained rats at a dose of 86 (nmol/kg); assay type: functional; outline: as §1
Rattus norvegicus [8] = test: Compound was tested for its effect on animals. Value reported as number of rats disrupted in trained rats at a dose of 213 (nmol/kg); assay type: functional; outline: as §1
Rattus norvegicus [9] = test: Compound was tested for its effect on animals. Value reported as number of rats disrupted in trained rats at a dose of 426 (nmol/kg); assay type: functional; outline: as §1
Rattus norvegicus [10] = test: Percentage of animals selecting drug lever in trained rats at a dose 128 (nmol/kg); assay type: functional; outline: as §1
Rattus norvegicus [11] = test: Percentage of animals selecting drug lever in trained rats at a dose 86 (nmol/kg); assay type: functional
Outline: (§2)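 Drug-naive rats held at about 80% of free-feeding weight were trained on a two-lever FR50 food schedule to tell ip LSD tartrate (186 nmol/kg, 0.08 mg/kg) from saline, given 30 min before sessions. Test drugs were given ip in saline (1 mL/kg). Tests ran under extinction and ended at 50 presses on either lever. Rats had to hold 85% correct on training days. Read-out was % selecting the drug lever per dose.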

Rattus norvegicus [12] = test: Percentage of animals selecting drug lever in trained rats at a dose 426 (nmol/kg); assay type: functional; outline: as §1
Rattus norvegicus [13] = test: Compound was tested for its effect on animals. Value reported as number of rats disrupted in trained rats at a dose of 128 (nmol/kg); assay type: functional; outline: as §1
Rattus norvegicus [14] = test: Effective dose in trained rats was determined at a dose of 186 (nmol/kg); assay type: functional
Rattus norvegicus [15] = test: Compound was tested for its effect on animals. Value reported as number of rats disrupted in trained rats at a dose of 186 (nmol/kg); assay type: functional; outline: as §1
Rattus norvegicus [16] = test: Percentage of animals selecting drug lever in trained rats at a dose 186 (nmol/kg); assay type: functional; outline: as §1
Rattus norvegicus [17] = test: Potency in trained rats was determined with relative to reference compound […] at a dose of 186 (nmol/kg); assay type: functional
Rattus norvegicus [18] = test: Effective dose in trained rats was determined at a dose of 213 (nmol/kg); assay type: functional, organism-based
Rattus norvegicus [19] = test: Compound was tested for its effect on animals. Value reported as number of rats disrupted in trained rats at a dose of 639 (nmol/kg); assay type: functional; outline: as §1
Rattus norvegicus [20] = test: Percentage of animals selecting drug lever in trained rats at a dose 639 (nmol/kg); assay type: functional; outline: as §2
Rattus norvegicus [21] = test: Compound was tested for its effect on animals. Value reported as number of rats disrupted in trained rats at a dose of 250 (nmol/kg); assay type: functional; outline: as §1
Rattus norvegicus [22] = test: Compound was tested for its effect on animals. Value reported as number of rats disrupted in trained rats at a dose of 125 (nmol/kg); assay type: functional; outline: as §1
Rattus norvegicus [23] = test: Effective dose in trained rats was determined at a dose of 63 (nmol/kg) Value in parentheses are with 95% confidence intervals; assay type: functional
Rattus norvegicus [24] = test: Compound was tested for its effect on animals. Value reported as number of rats disrupted in trained rats at a dose of 63 (nmol/kg); assay type: functional; outline: as §1
Rattus norvegicus [25] = test: Percentage of animals selecting drug lever in trained rats at a dose 63 (nmol/kg); assay type: functional; outline: as §2
Rattus norvegicus [26] = test: Percentage of animals selecting drug lever in trained rats at a dose 500 (nmol/kg); assay type: functional; outline: as §2
Rattus norvegicus [27] = test: Percentage of animals selecting drug lever in trained rats at a dose 250 (nmol/kg); assay type: functional; outline: as §1
Rattus norvegicus [28] = test: Percentage of animals selecting drug lever in trained rats at a dose 125 (nmol/kg); assay type: functional; outline: as §1
Rattus norvegicus [29] = test: Potency in trained rats was determined with relative to reference compound […] at a dose of 63 (nmol/kg); assay type: functional
Rattus norvegicus [30] = test: Compound was tested for its effect on animals. Value reported as number of rats disrupted in trained rats at a dose of 500 (nmol/kg); assay type: functional; outline: as §1
Rattus norvegicus [31] = test: Compound was tested for its effect on animals. Value reported as number of rats disrupted in trained rats at a dose of 12 (nmol/kg); assay type: functional; outline: as §1
Rattus norvegicus [32] = test: Percentage of animals selecting drug lever in trained rats at a dose 12 (nmol/kg); assay type: functional; outline: as §1
Rattus norvegicus [33] = test: Percentage of animals selecting drug lever in trained rats at a dose 93 (nmol/kg); assay type: functional; outline: as §2
Rattus norvegicus [34] = test: Percentage of animals selecting drug lever in trained rats at a dose 23 (nmol/kg); assay type: functional; outline: as §1
Rattus norvegicus [35] = test: Percentage of animals selecting drug lever in 1-Trained rats at a dose 186 (nmol/kg); assay type: functional; outline: as §1
Rattus norvegicus [36] = test: Compound was tested for its effect on animals. Value reported as number of rats disrupted in trained rats at a dose of 47 (nmol/kg); assay type: functional; outline: as §1
Rattus norvegicus [37] = test: Effective dose in trained rats was determined at a dose of 12 (nmol/kg); assay type: functional
Rattus norvegicus [38] = test: Compound was tested for its effect on animals. Value reported as number of rats disrupted in trained rats at a dose of 23 (nmol/kg); assay type: functional; outline: as §1
Rattus norvegicus [39] = test: Percentage of animals selecting drug lever in trained rats at a dose 47 (nmol/kg); assay type: functional; outline: as §2
Rattus norvegicus [40] = test: Potency in trained rats was determined with relative to reference compound […] at a dose of 12 (nmol/kg); assay type: functional
Rattus norvegicus [41] = test: Compound was tested for its effect on animals. Value reported as number of rats disrupted in trained rats at a dose of 93 (nmol/kg); assay type: functional; outline: as §1

CCCC[C@@H](C)NC(=O)[C@@H]1C=C2c3cccc4[nH]cc(c34)C[C@H]2N(C)C1
D (Rattus norvegicus [1]): 0%
Ki [2]: 0.32 nM
Ki [3]: 16 nM
SDL (Rattus norvegicus [4]): 50%
ED50 (Rattus norvegicus [5]): Weak activity
SDL (Rattus norvegicus [6]): 55%
D (Rattus norvegicus [7]): 10%
D (Rattus norvegicus [8]): 27%
D (Rattus norvegicus [9]): 0%
SDL (Rattus norvegicus [10]): 40%
SDL (Rattus norvegicus [11]): 22%
SDL (Rattus norvegicus [12]): 0%
D (Rattus norvegicus [13]): 0%

CCN(CC)C(=O)[C@@H]1C=C2c3cccc4[nH]cc(c34)C[C@H]2N(C)C1 [LYSERGIDE]
ED50 (Rattus norvegicus [14]): 0.048 µmol/kg
D (Rattus norvegicus [15]): 0%
SDL (Rattus norvegicus [16]): 100%
Potency (Rattus norvegicus [17]): 1

CCCCC(C)NC(=O)[C@@H]1C=C2c3cccc4[nH]cc(c34)C[C@H]2N(C)C1 (stereo partly specified)
ED50 (Rattus norvegicus [18]): inactive
Ki [2]: 4.9 nM
Ki [3]: 55 nM
SDL (Rattus norvegicus [4]): 29%
D (Rattus norvegicus [8]): 30%
D (Rattus norvegicus [9]): 30%
D (Rattus norvegicus [19]): 12.5%
SDL (Rattus norvegicus [20]): 0%
SDL (Rattus norvegicus [12]): 0%

CCC(CC)NC(=O)[C@@H]1C=C2c3cccc4[nH]cc(c34)C[C@H]2N(C)C1
D (Rattus norvegicus [21]): 0%
D (Rattus norvegicus [22]): 0%
Ki [2]: 2.1 nM
ED50 (Rattus norvegicus [23]): 0.052 µmol/kg
Ki [3]: 8 nM
D (Rattus norvegicus [24]): 0%
SDL (Rattus norvegicus [25]): 58%
SDL (Rattus norvegicus [26]): 92%
SDL (Rattus norvegicus [27]): 85%
SDL (Rattus norvegicus [28]): 67%
Potency (Rattus norvegicus [29]): 0.92
D (Rattus norvegicus [30]): 14%

CC[C@@H](C)NC(=O)[C@@H]1C=C2c3cccc4[nH]cc(c34)C[C@H]2N(C)C1
D (Rattus norvegicus [31]): 0%
SDL (Rattus norvegicus [32]): 13%
Ki [3]: 8.8 nM
SDL (Rattus norvegicus [33]): 75%
SDL (Rattus norvegicus [34]): 50%
SDL (Rattus norvegicus [35]): 88%
D (Rattus norvegicus [15]): 0%
D (Rattus norvegicus [36]): 0%
ED50 (Rattus norvegicus [37]): 0.033 µmol/kg
D (Rattus norvegicus [38]): 0%
SDL (Rattus norvegicus [39]): 75%
Potency (Rattus norvegicus [40]): 1.45
D (Rattus norvegicus [41]): 0%
